Experimental data reported in ChEMBL document CHEMBL5303300, “EUbOPEN Chemogenomics Library - Multiplex” (2023).
“And” between values parts separate entries of the source, which are not always exact repeats. Equal values may be shown once.

Test system: U2OS
Assay: Multiplex assay against U2OS
Type: toxicity, cell-based
Details: human, number of replicates 2
Outline: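 On a CQ1 microscope at 37°C and 5% CO2, live cells were imaged after compound addition. They had been stained at seeding with Hoechst33342, BioTracker Green Microtubule Cytoskeleton Dye, MitoTracker Red and Annexin V Alexa Fluor 680. CellPathfinder machine-learning gating assigned cells to Hoechst high-intensity objects or normal cells, normal cells to healthy, pyknosed or fragmented nuclei, and pyknosed cells to mitotic or apoptotic. Tubulin, mitochondrial-mass and membrane-permeability phenotypes are per cents of healthy-nucleus cells.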

[1] = 12 h, 1 µM, compound concentration 1 uM
[2] = 12 h, 10 µM, compound concentration 10 uM
[3] = 24 h, 1 µM, compound concentration 1 uM
[4] = 24 h, 10 µM, compound concentration 10 uM
[5] = 48 h, 1 µM, compound concentration 1 uM
[6] = 48 h, 10 µM, compound concentration 10 uM

Structure (SMILES): OC(c1ccc(-c2ccc(CN3CCN(Cc4ccncc4)CC3)cc2)c(F)c1)(C(F)(F)F)C(F)(F)F
- Population Hoechst High Intensity Objects (%) [1]: 0%
- Population Mitochondria Different-Phenotype (%) [1]: 0% and 1%
- Population Normal (%) [1]: 100%
- Population Pyknosed Nuclei (%) [1]: 14% and 9%
- Population Tubulin-Different-Phenotype (%) [1]: 100% and 87%
- Population Apoptotic (%) [2]: 50% and 40%
- Population Healthy Nuclei (%) [2]: 80% and 50%
- Population Hoechst High Intensity Objects (%) [2]: 0%
- Population Mitochondria Different-Phenotype (%) [2]: 3% and 0%
- Population Mitotic Cells (%) [2]: 50% and 60%
- Population Normal (%) [2]: 100%
- Population Pyknosed Nuclei (%) [2]: 15% and 17%
- Population Hoechst High Intensity Objects (%) [3]: 0%
- Population Membrane Permeable-Phenotype (%) [3]: 0%
- Population Mitochondria Different-Phenotype (%) [3]: 0%
- Population Mitotic Cells (%) [3]: 100% and 42%
- Population Normal (%) [3]: 100% and 99%
- Population Pyknosed Nuclei (%) [3]: 20% and 9%
- Population Apoptotic (%) [4]: 53% and 57%
- Population Healthy Nuclei (%) [4]: 79% and 54%
- Population Hoechst High Intensity Objects (%) [4]: 0%
- Population Mitochondria Different-Phenotype (%) [4]: 2% and 0%
- Population Mitotic Cells (%) [4]: 46% and 42%
- Population Normal (%) [4]: 99% and 100%
- Population Pyknosed Nuclei (%) [4]: 14% and 18%
- Population Tubulin-Different-Phenotype (%) [4]: 50% and 25%
- Population Hoechst High Intensity Objects (%) [5]: 0%
- Population Membrane Permeable-Phenotype (%) [5]: 0% and 1%
- Population Mitochondria Different-Phenotype (%) [5]: 0%
- Population Normal (%) [5]: 100%
- Population Pyknosed Nuclei (%) [5]: 0% and 5%
- Population Apoptotic (%) [6]: 54% and 58%
- Population Healthy Nuclei (%) [6]: 84% and 56%
- Population Hoechst High Intensity Objects (%) [6]: 0% and 1%
- Population Membrane Permeable-Phenotype (%) [6]: 3% and 10%
- Population Mitochondria Different-Phenotype (%) [6]: 2% and 3%
- Population Mitotic Cells (%) [6]: 45% and 41%
- Population Normal (%) [6]: 100% and 98%
- Population Pyknosed Nuclei (%) [6]: 11% and 23%

Structure (SMILES): CS(=O)(=O)c1ccc(C(=O)Nc2cc(F)cc(COc3ccc(Br)cc3CN3CC[C@H](O)C3)c2)c(Cl)c1.O=CO
- Population Healthy Nuclei (%) [1]: 64% and 82%
- Population Hoechst High Intensity Objects (%) [1]: 0%
- Population Mitotic Cells (%) [1]: 20% and 12%
- Population Pyknosed Nuclei (%) [1]: 8% and 13%
- Population Healthy Nuclei (%) [2]: 31% and 70%
- Population Hoechst High Intensity Objects (%) [2]: 0%
- Population Mitotic Cells (%) [2]: 44% and 57%
- Population Pyknosed Nuclei (%) [2]: 21% and 25%
- Population Healthy Nuclei (%) [3]: 82% and 53%
- Population Hoechst High Intensity Objects (%) [3]: 0%
- Population Mitotic Cells (%) [3]: 21% and 46%
- Population Pyknosed Nuclei (%) [3]: 15% and 20%
- Population Healthy Nuclei (%) [4]: 32% and 68%
- Population Hoechst High Intensity Objects (%) [4]: 0%
- Population Mitotic Cells (%) [4]: 20% and 26%
- Population Pyknosed Nuclei (%) [4]: 25% and 28%
- Population Healthy Nuclei (%) [5]: 57% and 85%
- Population Hoechst High Intensity Objects (%) [5]: 0%
- Population Mitotic Cells (%) [5]: 11% and 15%
- Population Pyknosed Nuclei (%) [5]: 18%
- Population Healthy Nuclei (%) [6]: 19% and 52%
- Population Hoechst High Intensity Objects (%) [6]: 0%
- Population Mitotic Cells (%) [6]: 12% and 9%
- Population Pyknosed Nuclei (%) [6]: 44% and 38%

Structure (SMILES): C[C@@H]1CC[C@@]2(OC1)O[C@H]1[C@@H](O)[C@H]3[C@@H]4CC[C@H]5C[C@@H](O[C@@H]6O[C@H](CO)[C@H](O[C@@H]7O[C@H](CO)C(O)[C@H](O[C@@H]8OC[C@@H](O)[C@H](O)[C@H]8O)[C@H]7O[C@@H]7O[C@H](CO)[C@H](O)[C@H](O[C@@H]8O[C@H](CO)[C@@H](O)[C@H](O)[C@H]8O)[C@H]7O)[C@H](O)[C@H]6O)[C@H](O)C[C@]5(C)[C@H]4CC[C@]3(C)[C@H]1[C@@H]2C (stereo partly specified) [DIGITONIN]
- Population Apoptotic (%) [2]: 65% [middle of 4 runs]
- Population Healthy Nuclei (%) [2]: 67% and 87% and 86% and 88%
- Population Hoechst High Intensity Objects (%) [2]: 0%
- Population Membrane Permeable-Phenotype (%) [2]: 0% and 7% and 1% and 3%
- Population Mitochondria Different-Phenotype (%) [2]: 0% and 3%
- Population Normal (%) [2]: 100%
- Population Pyknosed Nuclei (%) [2]: 5% and 3% and 9%
- Population Tubulin-Different-Phenotype (%) [2]: 72% and 92% and 85% and 94%
- Population Apoptotic (%) [4]: 58% [middle of 4 runs]
- Population Healthy Nuclei (%) [4]: 67% and 83% and 85% and 86%
- Population Hoechst High Intensity Objects (%) [4]: 0%
- Population Membrane Permeable-Phenotype (%) [4]: 0% and 2% and 1%
- Population Mitochondria Different-Phenotype (%) [4]: 0% and 2%
- Population Normal (%) [4]: 100%
- Population Pyknosed Nuclei (%) [4]: 13% and 12% and 9%
- Population Tubulin-Different-Phenotype (%) [4]: 65% and 97% and 90% and 96%
- Population Apoptotic (%) [6]: 70% and 100% and 62% and 51%
- Population Healthy Nuclei (%) [6]: 68% and 75% and 92% and 91%
- Population Hoechst High Intensity Objects (%) [6]: 1% and 0%
- Population Membrane Permeable-Phenotype (%) [6]: 3% and 1% and 0%
- Population Mitochondria Different-Phenotype (%) [6]: 5% and 1% and 0%
- Population Normal (%) [6]: 98% and 100% and 99%
- Population Pyknosed Nuclei (%) [6]: 13% and 7% and 6% and 5%
- Population Tubulin-Different-Phenotype (%) [6]: 84% and 100% and 92% and 97%

Structure (SMILES): C[C@@H](Oc1cc(-n2cnc3ccc(OC4CCN(C)CC4)cc32)sc1C(N)=O)c1ccccc1Cl [GSK-579289A]
- Population Apoptotic (%) [1]: 100% and 47%
- Population Fragmented Nuclei (%) [1]: 4% and 6%
- Population Healthy Nuclei (%) [1]: 78%
- Population Hoechst High Intensity Objects (%) [1]: 0%
- Population Membrane Permeable-Phenotype (%) [1]: 24% and 17%
- Population Normal (%) [1]: 100% and 99%
- Population Pyknosed Nuclei (%) [1]: 16% and 15%
- Population Tubulin-Different-Phenotype (%) [1]: 33% and 43%
- Population Apoptotic (%) [2]: 78% and 61%
- Population Fragmented Nuclei (%) [2]: 9% and 23%
- Population Healthy Nuclei (%) [2]: 64% and 47%
- Population Hoechst High Intensity Objects (%) [2]: 2% and 0%
- Population Membrane Permeable-Phenotype (%) [2]: 55% and 27%
- Population Mitochondria Different-Phenotype (%) [2]: 69% and 72%
- Population Mitotic Cells (%) [2]: 22% and 38%
- Population Normal (%) [2]: 97% and 100%
- Population Pyknosed Nuclei (%) [2]: 26% and 28%
- Population Tubulin-Different-Phenotype (%) [2]: 97% and 95%
- Population Apoptotic (%) [3]: 100% and 78%
- Population Fragmented Nuclei (%) [3]: 9% and 4%
- Population Healthy Nuclei (%) [3]: 84% and 76%
- Population Hoechst High Intensity Objects (%) [3]: 0%
- Population Membrane Permeable-Phenotype (%) [3]: 14% and 23%
- Population Mitotic Cells (%) [3]: 0% and 21%
- Population Normal (%) [3]: 100% and 99%
- Population Pyknosed Nuclei (%) [3]: 6% and 18%
- Population Tubulin-Different-Phenotype (%) [3]: 33% and 46%
- Population Apoptotic (%) [4]: 78% and 81%
- Population Fragmented Nuclei (%) [4]: 8% and 5%
- Population Healthy Nuclei (%) [4]: 41% and 52%
- Population Hoechst High Intensity Objects (%) [4]: 4% and 0%
- Population Membrane Permeable-Phenotype (%) [4]: 52% and 83%
- Population Mitochondria Different-Phenotype (%) [4]: 84% and 67%
- Population Mitotic Cells (%) [4]: 21% and 18%
- Population Normal (%) [4]: 95% and 99%
- Population Pyknosed Nuclei (%) [4]: 50% and 41%
- Population Tubulin-Different-Phenotype (%) [4]: 100% and 98%
- Population Apoptotic (%) [5]: 95% and 75%
- Population Healthy Nuclei (%) [5]: 60% and 55%
- Population Hoechst High Intensity Objects (%) [5]: 0%
- Population Membrane Permeable-Phenotype (%) [5]: 33% and 19%
- Population Normal (%) [5]: 100%
- Population Pyknosed Nuclei (%) [5]: 31% and 21%
- Population Tubulin-Different-Phenotype (%) [5]: 56% and 38%
- Population Apoptotic (%) [6]: 100% and 95%
- Population Fragmented Nuclei (%) [6]: 9% and 12%
- Population Healthy Nuclei (%) [6]: 19% and 12%
- Population Hoechst High Intensity Objects (%) [6]: 4%
- Population Membrane Permeable-Phenotype (%) [6]: 100% and 95%
- Population Mitochondria Different-Phenotype (%) [6]: 50% and 70%
- Population Mitotic Cells (%) [6]: 0% and 4%
- Population Normal (%) [6]: 95%
- Population Pyknosed Nuclei (%) [6]: 70% and 74%
- Population Tubulin-Different-Phenotype (%) [6]: 100% and 95%
